Laboratory results reported in ChEMBL document CHEMBL3352408, “Karwinaphthopyranones from the fruits of Karwinskia parvifolia and their cytotoxic activities” (J Nat Prod, 2014).

What was measured:
A549 = test: Cytotoxicity against human A549 cells after 72 hrs by MTT assay; type: functional, cell-based; details: A549, 72 h
In short: (§1)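 MTT read-out of cell viability, with etoposide as positive control. Cell origins: A549, human lung carcinoma; HeLa, cervical cancer; ZR-7530, breast cancer; HCT-15, colon cancer; U373, brain cancer; Hep G2, liver cancer. Potency reported as half-maximal growth inhibitory concentration (IC50).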

[1] = Cytotoxicity against human HCT15 cells after 72 hrs by MTT assay; type: functional, cell-based; details: HCT-15, 72 h; in short: as §1
HeLa = test: Cytotoxicity against human HeLa cells after 72 hrs by MTT assay; type: functional, cell-based; in short: as §1
HepG2 = test: Cytotoxicity against human HepG2 cells after 72 hrs by MTT assay; type: functional, cell-based; details: HepG2, 72 h; in short: as §1
[2] = Cytotoxicity against human U373 cells after 72 hrs by MTT assay; type: functional, cell-based, U-373MG ATCC; details: U373 MG; in short: as §1
[3] = Cytotoxicity against human ZR-7530 cells after 72 hrs by MTT assay; type: functional, cell-based; details: ZR-75-30, 72 h; in short: as §1

Row | SMILES | IC50 (A549) [µM] | IC50 [1] [µM] | IC50 (HeLa) [µM] | IC50 (HepG2) [µM] | IC50 [2] [µM] | IC50 [3] [µM]
1 | Cc1cc(O)c2c(c1)Cc1ccc(C3c4cccc(O)c4C(=O)c4c(O)cc(C)cc43)c(O)c1C2=O (stereo unspecified) | > 10 | > 10 | > 10 | > 10 | > 10 | 9.6
2 | COc1cc(OC)c2c(O)c(C(C)=O)c(C)cc2c1 | > 10 | > 10 | > 10 | 9.6 | > 10 | > 10
3 | COc1cc(C)cc2c1C(=O)c1c(O)cccc1C2=O | > 10 | > 10 | > 10 | 9.3 | > 10 | > 10
4 | COc1cccc2c1C(=O)C1=C(C[C@H](C)O[C@@H]1C)C2(OC)c1ccc2cc3c(c(O)c2c1O)C(=O)C[C@@](C)(O)C3 (stereo partly specified) | > 10 | 4.6 | > 10 | 4.6 | > 10 | 5.5
5 | COc1cc([C@@H]2c3cc4c(cc3[C@@H](O[C@@H]3O[C@@H]5CO[C@@H](C)O[C@H]5[C@H](O)[C@H]3O)[C@H]3COC(=O)[C@H]23)OCO4)cc(OC)c1O [ETOPOSIDE] | 9.3 | 4.6 | 3.4 | 3.6 | 8.5 | 2.5
6 | C[C@@]1(O)CC(=O)c2c(cc3ccc(-c4c5c(c(O)c6c(O)cccc46)C(=O)C[C@@](C)(O)C5)c(O)c3c2O)C1 | > 10 | 4.9 | 4.9 | > 10 | > 10 | 5.8
